CHOP inh: blocks CHOP induction under ER stress | CHO-K1 CHOP-promoter luciferase, tunicamycin-induced, 15-18 h | inhibition, % at 10 µM | 220,000 tested, 3.8% active;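 active = compounds that reduced the stress-induced luciferase reporter signal by more than about 70% of percent inhibition, limit read from the data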;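 also: 0% = tunicamycin plus vehicle and 100% = wells without tunicamycin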
XBP1 UPR activ: adaptive UPR (XBP1) activation. CHO-XBP1 luciferase reporter, IRE1-XBP1 UPR activation, luminescence; percent of tunicamycin response, DMSO as zero. 330,000 tested, 0.33% active. AID 463104. activation, % at 20 µM;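 active = versus positive control, 20 µM dose yields 30% or more activation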;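 also: 100% = tunicamycin at 10 µg/mL and 0% = DMSO only wells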
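Material – CHO cell line with stable XBP1 luciferase reporter · Buffer or medium – F12 plus 10% FBS · Compound – single point, 20 µM final compound, 1% DMSO · Schedule – 16-18 h cell attachment at 37 °C, then 6 h compound exposure · Signal – Steady-Glo luminescence read · Benchmarks – high control tunicamycin 10 µg/mL final, low control DMSO vehicle only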
UPR CHOP act: apoptotic UPR (CHOP) activation; CHO-CHOP luciferase reporter, luminescence; percent of tunicamycin response over DMSO baseline; activation, % at 10 µM; 330,000 tested, 0.34% active; AID 449763;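 active = at 10 µM dose, activation of 40% or more, normalized to positive control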;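 also: 100% = tunicamycin at 10 µg/mL and 0% = DMSO alone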
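assay system = CHO CHOP reporter cells | amount = 500 CHO-CHOP cells per well | buffer or medium = F12 with 10% FBS | incubation = 16-18 h cell attachment, then 6 h compound exposure, 37 °C | detection = luminescence read with Steady-Glo | read-out = percent activation relative to tunicamycin control | controls = tunicamycin high control, DMSO low control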
FXN GAA850 act: increases GAA850 frataxin promoter reporter activity; HEK293 lucGAA850 FXN promoter luciferase reporter, 24 h; percent of 10 µM SAHA response; activation, % at 6 µM; 360,000 tested, 0.56% active; AID 540364;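 active = activation above the average of all compounds screened plus 3 SD, cutoff fixed separately per campaign, cut at about 7.5% in these data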;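 also: 0% = DMSO wells and 100% = 10 µM SAHA wells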
An asterisk follows results filed as active; · = not tested or not shown; ! = repeats disagree. Only a selection was taken, and hits are over-represented in it overall.

SMILES | CHOP inh | XBP1 UPR activ | UPR CHOP act | FXN GAA850 act
CC(C)Cn1cc(C(=O)NCc2cccs2)c2c3ccccc3n(C)c2c1=O | 94* | -3 | -1 | -4
O=C(NCc1ccc(F)cc1)c1cc(C2CCCCN2S(=O)(=O)c2cccs2)on1 (centres undefined) | · | · | · | 0
C=CCSC(=S)NC1CCS(=O)(=O)C1 (centres undefined) | 70* | -6 | 7 | -1
CCOC(=O)N=Nc1c(O)n(Cc2ccccc2)c2ccccc12 | 80* | 3 | 1 | 3
C=CCOc1nc2c(c(=O)n(C)c(=O)n2C)n1Cc1c(Cl)cccc1Cl | 86* | 4 | -2 | 1
Cc1ccccc1SCC(=O)OCC(=O)Nc1sccc1C(N)=O | 7 | -3 | -1 | 2
Cc1ccc(C)c(NC(=S)NNC(=O)c2csc3c2CCC(C)C3)c1 (centres undefined) | 90* | 1 | 0 | 0
O=C(Cc1cccs1)Nc1nnc(SCc2ccc(Br)cc2)s1 | 76* | 0 | -1 | 5
Cc1ccsc1/C=N/NC(=O)CSCc1ccc(Cl)cc1 | 92* | -5 | -3 | 5
O=c1c(=O)n(CCO)n(CCO)c(=O)n1CCO | · | · | · | 2
CCCCNC(=O)C1(C)CCN1C(=O)c1ccc2ccccc2n1 (centres undefined) | · | · | · | 0
CCCCNc1nc(N(C)c2ccccc2)nc(-n2ccnc2)n1 | 70 | 11 | 2 | 4
CC(=O)N1CC=C2C(C#N)=C(N)C(C#N)(C#N)C(CCc3ccccc3)C2C1 (centres undefined) | 73* | -1 | -1 | 1
Cc1ccc([N+](=O)[O-])cc1N/C=C1\CCc2ccccc2C1=O | 85* | 4 | 13 | 3
C/C(CC(=O)Nc1ccc(OCc2ccccc2)cc1)=N\NC(=O)C(=O)Nc1cccc(C)c1 | 94* | 2 | 0 | 1
CC(C)(C)c1ccc(S(=O)(=O)NC(=O)C2(C)CCN2C(=O)Cc2cccs2)cc1 (centres undefined) | · | · | · | 2
CCCCN(C=O)c1c(CC)nc2c(OCC3CCCCC3)cccn12 | · | · | · | -1
CCN(CC)c1cccc(OC2=NS(=O)(=O)c3ccccc32)c1 | 81* | 0 | -3 | 3
CCCSc1nc(N2CCOCC2)c2c(c1C#N)CC(C)(C)SC2 | 78* | -5 | -1 | 1
CCCOc1ccc(F)cc1-c1cc(C(=O)NCc2cccs2)[nH]n1 | · | · | · | 1
COc1ccc(C(N)c2csc(Nc3ccc(C(F)(F)F)cn3)n2)cc1 (centres undefined) | · | · | · | 1
CCn1cc([N+](=O)[O-])c(C(=O)N2N=C(c3ccc4ccccc4c3)CC2c2ccccc2O)n1 (centres undefined) | 39 | 9 | 6 | 1
Cc1sc2nc(CSc3ccccc3)nc(N3CCOCC3)c2c1C | 72* | 3 | -2 | 7
CCOC(=O)C1=C(Cc2ccc(OC)cc2)C(=O)c2ccccc2C1=O | 95* | · | · | -1
Cc1ccc(S(=O)(=O)N(C)C[C@@H]2Oc3ncc(C#CCC(C)C)cc3C(=O)N([C@H](C)CO)C[C@H]2C)cc1 | · | · | · | 0
SMILES | CHOP inh | XBP1 UPR activ | UPR CHOP act | FXN GAA850 act
CC(C)COC(=O)N1CCCCC1c1cc(C(=O)NC(C)C)no1 (centres undefined) | · | · | · | 2
CCOc1ccc(-c2nc3scc(-c4cccs4)c3c(=O)[nH]2)cc1 | 73* | 8 | -1 | -1
O=C(NCc1ccc(F)cc1)c1cc(C2CCCCN2C(=O)c2ccc(Cl)cc2)on1 (centres undefined) | · | · | · | -2
CC1(C(=O)NS(=O)(=O)Cc2ccccc2C(F)(F)F)CCN1C(=O)Cc1cccs1 (centres undefined) | · | · | · | 0
Cc1ccc(C2=NN(C(=O)CCC(=O)O)C(c3cn(-c4ccccc4)nc3-c3ccc(C)cc3)C2)cc1 (centres undefined) | 95* | 1 | 1 | 1
CC(=O)CCSc1ncnc2sc(-c3ccccc3)cc12 | · | 7 | 6 | 7
CN(C)C(=O)Cn1cnc2c(cnn2-c2ccccc2Cl)c1=O | 89* | -1 | 1 | 1
CC1(C(=O)NS(=O)(=O)C2CC2)CCN(C(=O)c2cccc(Cl)c2)C1 (centres undefined) | · | · | · | 0
CCOc1ccc(Cn2nnc(C(=O)Nc3cc(C)cc(C)c3)c2N)cc1 | 75* | 0 | 1 | 0
CCCCC(=O)N(CCOC)c1nnc(-c2ccccc2C)s1 | 74* | 4 | 2 | 0
C[C@H](CO)N1C[C@H](C)[C@@H](CN(C)C(=O)CCC(F)(F)F)OCc2cnnn2CCCC1=O | · | · | · | -1
COc1ccc(Cl)c(N2CCN(CCCNC(=O)Nc3ccc(C)cc3)CC2)c1 | 83* | -4 | -4 | 0
N#Cc1cccc(C(c2nnnn2C2CCCC2)N2CCCCCC2)c1 (centres undefined) | 25 | -3 | 1 | 3
Oc1c(N=NC(=S)Nc2ccccc2F)c2ccccc2n1Cc1ccccc1Cl | -7 | -2 | 2 | 1
CCOC(=O)C1=C(C)OC(=Cc2ccc(OC)cc2)C1=O | · | · | · | 1
COCCNc1ncnc2c1ncn2[C@H]1CN(Cc2ccncc2)C[C@@H](CO)O1 | · | · | · | 2
c1ccc(C2Nc3cccc4cccc(c34)N2)cc1 | · | 4 | 1 | 2
CCc1nc2ccc(C(=O)Nc3cccc(NS(C)(=O)=O)c3)cn2c1N(CC)Cc1cccc(Br)c1 | · | · | · | -4
COc1cc(/C=N/NC(=O)c2cccc([N+](=O)[O-])c2)cc(OC)c1O | -1 | -2 | -1 | -1
CC(=O)c1cc2c(cc1NC(=O)CN1CCCCCCC1)OCO2 | 85* | -2 | 1 | -1
COc1ccc(CC(=O)Nc2cc3oc4ccccc4c3cc2OC)cc1 | 17 | 2 | 6 | 5
COCCn1c(SCC(=O)Nc2ccccc2C)nc2c(oc3ccccc32)c1=O | 79* | 0 | -1 | 1
CCOC(=O)c1ccc2nc(Nc3nc4ccc(F)cc4s3)sc2c1 | 90* | -9 | -9 | -7
CCCCCCN1C[C@@H](O)[C@H](n2cc(-c3ccc(F)cc3)nn2)C[C@@H]1c1ccccc1 | · | · | · | 1
Cc1ccc(N(Cc2cc(=O)[nH]c3ccccc23)C(=O)c2ccco2)cc1 | 72* | 1 | -1 | 3
CCOC(=O)N1CCC(NS(=O)(=O)c2ccc3c(c2)CCN3C(C)=O)CC1 | 73* | -1 | -1 | 0
CCc1cccc2c(C(=O)COC(=O)c3ccccc3)c[nH]c12 | 0 | 2 | 2 | 4
CC1CCc2nc(NC(=O)CN3CCN(Cc4ccc5c(c4)OCO5)CC3)sc2C1 (centres undefined) | 82* | -2 | -1 | -2
COc1ccccc1C1NC=C([N+](=O)[O-])C=C1[N+](=O)[O-] (centres undefined) | -30 | -4 | 0 | 2
O=C(CNS(=O)(=O)c1ccc(F)cc1)N1CCN(c2ccccc2)CC1 | 80* | -3 | 3 | 0

Screens deposited in PubChem BioAssay by several laboratories.
